This is one part of a sample in which hits are shown more often than they occur.
T cruzi repl: T. cruzi replication inhibition. inhibition, % (concentration not given with the values). T. cruzi beta-gal in NIH3T3, luminescence, 90 h. 300,000 compounds, 1.4% hits. AID 1885;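 active = mean inhibition across valid replicates above about 55%, limit read from the data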;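 note: signal also drops with host cell toxicity which is not excluded here; 0% = plate median of DMSO wells and 100% = zero luminescence signal; higher percent means less beta-gal luminescence so fewer parasites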
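assay system = mouse NIH/3T3 fibroblasts infected with β-gal-expressing T. cruzi Tulahuen C4 | input = 5,000 NIH/3T3 host cells per well | buffer or medium = DMEM plus 2% FBS | timing = 3 h host attachment, then at least 90 h co-culture | measured by = GalScreen luminescence, 60 min | evaluation = luminescence reflecting intracellular parasite burden, expressed as percent inhibition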
Redox H2O2 prof: compounds producing H2O2 with reducing agent – biochemical, NIH compound library profiling, artefact control for MLSCN library redox annotation, primary screen | 200,000 compounds, 0.03% hits | AID 878 | activation, % at 10 µM | DTT-dependent redox cycling H2O2, phenol red/HRP absorbance; 100% = 100 µM peroxide control, 0% = buffer;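 active = activation of at least 50% relative to the plate's high and low controls in the primary single-dose screen; inactive = activation below 50%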;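 note: compound incubated with DTT at 0.8 mM final as the reducing agent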
MPTP block: inhibitors of mitochondrial permeability transition pore | isolated mouse mitochondria, Ca2+ swelling absorbance, 30 min | inhibition, % at 10 µM | 360,000 compounds, 1.4% hits | AID 602449;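 active = inhibition of 50% or more, scaled per plate between neutral and stimulator controls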;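 note: 0% = DMSO wells given calcium and 100% = 1 mM EGTA wells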
Hep lipid drop: modulators of hepatic lipid droplet formation; AML12 mouse hepatocytes, oleate lipid droplets, BODIPY imaging; 240,000 compounds, 0.4% hits; inhibition, % at 6.5 µM; AID 1656;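 active = lipid droplet intensity inhibited by at least 50%, with more than 500 cells counted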
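Material – mouse AML12 hepatocyte cell line, fixed after treatment · Compound dosing – one dose, 6.5 µM compound · Times – compound with oleate, overnight · Measured by – Image-based BODIPY and DAPI two-channel analysis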
L major viab: inhibitors of Leishmania major promastigote growth; Leishmania major promastigotes, resazurin fluorescence viability; inhibition, % at 10 µM; 200,000 compounds, 9% hits; AID 1063; in the data active = inhibition above about 50%;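 note: promastigotes grown with compound for 44 hours at 28 °C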
* marks the source's active call; other numbers are inactive results; · = no result shown.

SMILES | T cruzi repl | Redox H2O2 prof | MPTP block | Hep lipid drop | L major viab
Cc1ccc(S(=O)(=O)Nc2nc3ccccc3nc2N2CCOCC2)cc1 | · | · | -1 | · | ·
O=C(COc1cccnc1[N+](=O)[O-])N1N=C(c2ccc(Cl)cc2)CC1c1ccco1 (configuration not stated) | 56* | 0 | 0 | -17 | 12
CC(=O)Nc1nc(C)c(-c2csc(Nc3ccc(O)cc3)n2)s1 | · | 2 | 0 | -11 | 63*
OCC1(CCc2ccccc2)CCN(Cc2cccn2-c2cccnc2)CC1 | 18 | -1 | 0 | -27 | 61*
Cc1cccc2cc(/C=N/NC(=O)c3ccncc3)c(Cl)nc12 | 0 | · | 4 | -4 | ·
O=C(NC(NC1CCS(=O)(=O)C1)C(Cl)(Cl)Cl)c1cccc(Cl)c1 (configuration not stated) | -8 | 1 | 1 | · | -6
CN1c2ccccc2C(C)(C)C12C=Cc1cc(O)ccc1O2 (configuration not stated) | 35 | 0 | 4 | · | 99*
Cc1ccc(NC(=O)NNS(=O)(=O)c2ccc(Br)cc2)cc1 | -18 | 2 | -2 | · | -6
C=CCc1c(C)nc(C)nc1N/N=C/c1ccc(F)cc1 | -15 | 0 | -2 | 2 | 3
CN(C)CCCNc1oc(-c2ccccc2Cl)nc1S(=O)(=O)c1ccc(F)cc1 | 62* | · | 0 | 3 | ·
Cn1c(-c2ccccc2)cc2ccccc21 | -12 | · | -2 | 20 | ·
COC(=O)[C@@]12CCCCN1[C@H](c1ccc(-c3cccc(Cl)c3)cc1)[C@@H]1C(=O)N(C)C(=O)[C@@H]12 | · | · | 1 | · | ·
CCOc1ccc(-n2cc(C(=O)Nc3cccc(OC)c3)c3cc(OC)c(OC)cc3c2=O)cc1 | 41 | 1 | 0 | · | 66*
COc1ccc(C2c3c(-c4ccccc4O)n[nH]c3C(=O)N2CCc2ccc(OC)c(OC)c2)cc1 (configuration not stated) | 29 | -1 | 7 | -18 | 89*
CCOC(=O)C1=C(N)Oc2ccc3ccccc3c2C1c1cccnc1 (configuration not stated) | 57* | 1 | -9 | -12 | 98*
COc1ccc(NC(=O)c2cc([N+](=O)[O-])ccc2N2CCCC2)cc1S(N)(=O)=O | · | · | -1 | · | ·
O=C(NCc1ccc2c(c1)OCO2)C1CCCN1C(=O)Nc1ccc(F)cc1 (configuration not stated) | -8 | -3 | -1 | · | 92*
COc1cc(CNCc2ccco2)ccc1OCc1ccccc1 | -25 | 0 | 0 | · | 100*
Cc1ccc2c(c1)C1CN(C)CCC1N2C(=O)c1cccc(S(=O)(=O)N2CC(C)CC(C)C2)c1 (configuration not stated) | 80* | 0 | -2 | 13 | 15
Cn1nc(-c2ccccc2)cc1NS(=O)(=O)c1ccc(C#N)cc1 | 7 | · | 0 | 22 | ·
CC(NC(=O)c1cccc(S(=O)(=O)N2CCN(Cc3ccccc3)CC2)c1)c1ccc(Br)cc1 (configuration not stated) | 30 | · | 0 | -20 | ·
CCn1nnnc1-c1ccc(OC)c(S(=O)(=O)NCc2ccccc2)c1 | -8 | -1 | 0 | 6 | -4
CC(C)(C)c1ccc(OCC(=O)N/N=C/c2cc(Br)ccc2OC(=O)c2ccco2)cc1 | -22 | -4 | -5 | · | 94*
O=C(NCC(c1cccnc1)N1CCOCC1)c1ccco1 (configuration not stated) | 8 | 0 | 1 | -3 | 0
COc1ccc(OCC(=O)N2c3ccc(C)cc3C3CN(C)CCC32)cc1 (configuration not stated) | -5 | 0 | 0 | 2 | 2
SMILES | T cruzi repl | Redox H2O2 prof | MPTP block | Hep lipid drop | L major viab
Cc1cc(C)c(C)c(S(=O)(=O)N2CCN(CC(=O)Nc3sccc3C#N)CC2)c1C | 26 | 0 | -16 | -29 | 57*
CCCCC1(C(=O)OCC)CC(CSC(=N)N)OC1=O (configuration not stated) | -3 | 0 | -3 | 3 | 15
CN(C)c1nc(NC(C)(C)C)nc(NC(C)(C)C)n1 | 59* | 0 | 26 | 11 | 60*
Nc1nc(-c2ccccn2)nc(N)c1Cc1ccccc1F | 82* | -2 | -3 | · | 95*
CC(C)CNC(=O)C1C(=O)Nc2ccccc2C(=O)N1C(C)(C)C (configuration not stated) | · | · | 1 | · | ·
Cc1[nH]c2ccccc2c1SCCNC(=O)c1ccc(S(=O)(=O)N2CCCC2)cc1 | 16 | 1 | 0 | -5 | 99*
CC(=O)n1cc([C@H]2C=C(C(=O)NCc3ccccc3)O[C@@H](OCCCCO)C2)c2ccccc21 | -12 | -1 | -2 | -20 | 7
Cc1cccn2c(=O)c3cc(C(=O)NC4CCCCC4)c(=N)n(Cc4ccccc4)c3nc12 | 58* | · | 4 | 8 | ·
Cc1ccc(S(=O)(=O)c2nc(-c3cccs3)oc2NCCCN(C)C)cc1 | -1 | 0 | 0 | -3 | 98*
CCCn1nnc(NC(=O)c2ccc3c(c2)OCO3)n1 | -10 | · | 3 | 10 | ·
